Converted amounts (≈) assume the structure as drawn. The source made the active and inactive calls. No cut-off for these calls is given here. Residues, ends and D or L forms follow the SMILES beside them. *: point of attachment. Boc = CC(C)(C)OC(=O)*; NHBn = c1ccc(CN*)cc1
Tests used:
BT-549 = test: Cytotoxicity against human BT549 cells after 48 hrs by neutral red assay; type: cell-based; details: bt-549, 48 h
In short: (§1)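 Cells were exposed to peptides up to a highest tested concentration of 10 μg/mL, using a previously reported cytotoxicity protocol.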

[1] = Cytotoxicity against pig LLC-PK cells after 48 hrs by neutral red assay; type: cell-based, Sus scrofa; in short: as §1
[2] = system: Mycobacterium intracellulare; test: Antimicrobial activity against Mycobacterium intracellulare ATCC 23068 after 70 to 74 hrs by Alamar Blue method; type: functional, organism-based
[3] = Cytotoxicity against human SKOV3 cells after 48 hrs by neutral red assay; type: cell-based; details: sk-ov-3, 48 h; in short: as §1
Cryptococcus neoformans [4] = test: Antimicrobial activity against Cryptococcus neoformans ATCC 90113 assessed as detectable growth after 70 to 74 hrs by CLSI method; type: functional
SK-MEL = test: Cytotoxicity against human SK-MEL cells after 48 hrs by neutral red assay; type: cell-based; in short: as §1
KB = test: Cytotoxicity against human KB cells after 48 hrs by neutral red assay; type: cell-based; in short: as §1
Vero = test: Cytotoxicity against African green monkey Vero cells after 48 hrs by neutral red assay; type: cell-based; details: chlorocebus sabaeus; in short: as §1
Cryptococcus neoformans [5] = test: Antimicrobial activity against Cryptococcus neoformans ATCC 90113 assessed as complete killing after 70 to 74 hrs by CLSI method; type: functional
Cryptococcus neoformans [6] = test: Antimicrobial activity against Cryptococcus neoformans ATCC 90113 assessed as growth inhibition after 70 to 74 hrs by CLSI method; type: functional, organism-based
Staphylococcus aureus [7] = test: Antibacterial activity against Staphylococcus aureus ATCC 29213 assessed as absence of detectable growth; type: functional
In short: (§2)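 Antibacterial susceptibility determined by the CLSI (formerly NCCLS) protocol. MIC is the lowest test concentration (μg/mL) allowing no detectable growth. MBC is the lowest test concentration killing 100% of the organism.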

Staphylococcus aureus [8] = test: Antibacterial activity against methicillin-resistant Staphylococcus aureus ATCC 33591 assessed as 100% killing; type: functional
In short: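 Testing followed the CLSI (formerly NCCLS) susceptibility protocol. MBC was taken as the lowest test concentration in μg/mL that kills 100% of the organism.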

Staphylococcus aureus [9] = test: Antibacterial activity against Staphylococcus aureus ATCC 29213 assessed as 100% killing; type: functional; in short: as §2
Staphylococcus aureus [10] = test: Antibacterial activity against methicillin-resistant Staphylococcus aureus ATCC 33591 assessed as absence of detectable growth; type: functional
In short: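 MIC was determined by the CLSI (formerly NCCLS) protocol. It was taken as the lowest test concentration in μg/mL allowing no detectable growth.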

Compound	Activity (BT-549) [µg/mL]	Activity [1] [µg/mL]	inhibition [2]	Activity [3] [µg/mL]	MIC (Cryptococcus neoformans [4])	Activity (SK-MEL) [µg/mL]	Activity (KB) [µg/mL]	Activity (Vero) [µg/mL]	MFC (Cryptococcus neoformans [5])	IC50 (Cryptococcus neoformans [6])	MIC (Staphylococcus aureus [7]) [µg/mL]	MBC (Staphylococcus aureus [8]) [µg/mL]	MBC (Staphylococcus aureus [9]) [µg/mL]	MIC (Staphylococcus aureus [10]) [µg/mL]
N[C@@H](Cc1cnc(C2CCCCC2)[nH]1)C(=O)N[C@@H](Cc1c[nH]c2ccccc12)C(=O)N[C@@H](Cc1cnc(C2CCCCC2)[nH]1)C(=O)NCc1ccccc1	> 10	> 10	inactive	> 10	1.25 µg/mL (≈ 1.71 µM)	> 10	> 10	> 10	–	–	–	–	–	–
CC(C)(C)OC(=O)N[C@@H](Cc1cnc(C2CCCC2)[nH]1)C(=O)N[C@@H](Cc1c[nH]c2ccccc12)C(=O)N[C@@H](Cc1cnc(C2CCCC2)[nH]1)C(=O)NCc1ccccc1	> 10	> 10	inactive	> 10	inactive	> 10	> 10	> 10	inactive	–	–	–	–	–
CC(C)(C)OC(=O)N[C@@H](Cc1cnc[nH]1)C(=O)N[C@@H](Cc1c[nH]c2ccccc12)C(=O)N[C@@H](Cc1cnc[nH]1)C(=O)NCc1ccccc1 (Boc-His-Trp-His-NHBn)	> 10	> 10	inactive	> 10	–	> 10	> 10	> 10	1.25 µg/mL (≈ 1.87 µM)	–	–	–	–	–
CC(C)(C)c1ncc(C[C@H](NC(=O)[C@H](Cc2c[nH]c3ccccc23)NC(=O)[C@@H](N)Cc2cnc(C(C)(C)C)[nH]2)C(=O)NCc2ccccc2)[nH]1	> 10	> 10	inactive	> 10	–	> 10	> 10	> 10	20 µg/mL (≈ 29.4 µM)	–	–	–	–	–
CC(C)(C)OC(=O)N[C@@H](Cc1cnc(C(C)(C)C)[nH]1)C(=O)N[C@@H](Cc1c[nH]c2ccccc12)C(=O)N[C@@H](Cc1cnc(C(C)(C)C)[nH]1)C(=O)NCc1ccccc1	> 10	> 10	inactive	> 10	inactive	> 10	> 10	> 10	inactive	Not Active	–	–	–	–
CC(C)c1ncc(C[C@H](NC(=O)OC(C)(C)C)C(=O)N[C@@H](Cc2c[nH]c3ccccc23)C(=O)N[C@@H](Cc2cnc(C(C)C)[nH]2)C(=O)NCc2ccccc2)[nH]1	> 10	> 10	inactive	> 10	inactive	> 10	> 10	> 10	inactive	Not Active	–	–	–	–
O=C(O)c1cn(C2CC2)c2cc(N3CCNCC3)c(F)cc2c1=O [CIPROFLOXACIN]	–	–	inactive	–	–	–	–	–	–	–	–	–	–	–
CC(C)c1ncc(C[C@H](NC(=O)[C@H](Cc2c[nH]c3ccccc23)NC(=O)[C@@H](N)Cc2cnc(C(C)C)[nH]2)C(=O)NCc2ccccc2)[nH]1	> 10	> 10	inactive	> 10	20 µg/mL (≈ 30.7 µM)	> 10	> 10	> 10	–	–	–	–	–	–
N[C@@H](Cc1cnc[nH]1)C(=O)N[C@@H](Cc1c[nH]c2ccccc12)C(=O)N[C@@H](Cc1cnc[nH]1)C(=O)NCc1ccccc1 (H-His-Trp-His-NHBn)	> 10	> 10	inactive	> 10	–	> 10	> 10	> 10	10 µg/mL (≈ 17.6 µM)	–	–	–	–	–
CC(C)(C)OC(=O)N[C@@H](Cc1cnc(C23CC4CC(CC(C4)C2)C3)[nH]1)C(=O)N[C@@H](Cc1c[nH]c2ccccc12)C(=O)N[C@@H](Cc1cnc(C23CC4CC(CC(C4)C2)C3)[nH]1)C(=O)NCc1ccccc1	> 10	> 10	inactive	> 10	–	> 10	> 10	> 10	–	–	20 (≈ 21.4 µM)	20 (≈ 21.4 µM)	20 (≈ 21.4 µM)	–
CC(C)(C)OC(=O)N[C@@H](Cc1cnc(C2CCCCC2)[nH]1)C(=O)N[C@@H](Cc1c[nH]c2ccccc12)C(=O)N[C@@H](Cc1cnc(C2CCCCC2)[nH]1)C(=O)NCc1ccccc1	> 10	> 10	inactive	> 10	inactive	> 10	> 10	> 10	inactive	Not Active	–	–	–	–
C[C@@H]1[C@H](O)[C@@H](C)/C=C/C=C/C=C/C=C/C=C/C=C/C=C/[C@H](O[C@@H]2O[C@H](C)[C@@H](O)[C@H](N)[C@@H]2O)C[C@@H]2O[C@](O)(C[C@@H](O)C[C@@H](O)[C@H](O)CC[C@@H](O)C[C@@H](O)CC(=O)O[C@H]1C)C[C@H](O)[C@H]2C(=O)O [AMPHOTERICIN B]	> 10	> 10	inactive	> 10	–	> 10	> 10	> 10	1.25 µg/mL (≈ 1.35 µM)	–	–	–	–	–
N[C@@H](Cc1cnc(C23CC4CC(CC(C4)C2)C3)[nH]1)C(=O)N[C@@H](Cc1c[nH]c2ccccc12)C(=O)N[C@@H](Cc1cnc(C23CC4CC(CC(C4)C2)C3)[nH]1)C(=O)NCc1ccccc1	> 10	> 10	inactive	> 10	0.63 µg/mL (≈ 0.754 µM)	> 10	> 10	> 10	–	–	5 (≈ 5.98 µM)	–	–	10 (≈ 12 µM)
N[C@@H](Cc1cnc(C2CCCC2)[nH]1)C(=O)N[C@@H](Cc1c[nH]c2ccccc12)C(=O)N[C@@H](Cc1cnc(C2CCCC2)[nH]1)C(=O)NCc1ccccc1	> 10	> 10	inactive	> 10	inactive	> 10	> 10	> 10	inactive	Not Active	–	–	–	–

From ChEMBL document CHEMBL3351734 (Bioorg Med Chem Lett, 2014)
